Assay results from ChEMBL document CHEMBL4257486, “A novel allosteric inhibitor that prevents IKKβ activation” (Medchemcomm, 2018).
Calls of active or inactive are those of the source.

Legend:
[1] = biological target: Insulin-like growth factor 1 receptor (Homo sapiens) (UniProt P08069); experiment: Inhibition of human activated IGF-1R using KKKSPGEYVNIEFG as substrate at 100 uM after 40 mins in presence of [gamma-33P-ATP] by scintillation counting analysis
Summary of the method: (§1)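 Radiometric [γ-33P]ATP assay (specific activity approx. 500 cpm/pmol) run by an outsourced service. Compound was added first from a 50x stock in DMSO, giving 2% DMSO final. Positive controls contained DMSO only; blanks used a reference inhibitor to set 0% activity. Reactions were started with MgATP mix, run 40 min at room temperature, and stopped with 3% phosphoric acid. They were spotted on P30 filtermat, washed in 75 mM phosphoric acid and methanol, and scintillation counted.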

[2] = biological target: T1, Inhibitor of nuclear factor kappa-B kinase subunit epsilon (Homo sapiens) (UniProt Q14164); experiment: Inhibition of human activated IKKepsilon using casein as substrate at 100 uM after 40 mins in presence of [gamma-33P-ATP] by scintillation counting analysis; summary of the method: as §1
T1 sequence (whole entry): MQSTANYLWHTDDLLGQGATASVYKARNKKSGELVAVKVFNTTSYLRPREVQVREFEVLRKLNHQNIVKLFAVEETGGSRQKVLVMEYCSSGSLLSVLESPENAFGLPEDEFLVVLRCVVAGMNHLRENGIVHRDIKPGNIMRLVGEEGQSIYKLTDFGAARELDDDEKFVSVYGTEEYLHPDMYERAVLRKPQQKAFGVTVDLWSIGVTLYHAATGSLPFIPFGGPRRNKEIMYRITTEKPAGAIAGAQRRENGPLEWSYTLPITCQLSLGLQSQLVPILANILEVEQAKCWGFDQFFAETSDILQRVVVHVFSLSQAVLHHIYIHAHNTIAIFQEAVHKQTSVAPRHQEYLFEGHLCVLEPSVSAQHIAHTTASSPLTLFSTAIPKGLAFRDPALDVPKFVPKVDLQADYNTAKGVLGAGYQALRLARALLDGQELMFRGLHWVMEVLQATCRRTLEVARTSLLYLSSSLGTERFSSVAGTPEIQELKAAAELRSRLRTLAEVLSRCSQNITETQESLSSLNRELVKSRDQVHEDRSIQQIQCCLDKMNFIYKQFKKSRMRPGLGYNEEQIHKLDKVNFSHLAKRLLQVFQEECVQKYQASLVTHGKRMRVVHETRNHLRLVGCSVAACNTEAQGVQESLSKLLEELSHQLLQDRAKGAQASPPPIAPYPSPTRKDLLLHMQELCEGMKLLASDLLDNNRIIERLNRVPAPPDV

[3] = biological target: T2, Tyrosine-protein kinase ITK/TSK (Homo sapiens) (UniProt Q08881); experiment: Inhibition of human Itk using myelin basic protein as substrate at 100 uM after 40 mins in presence of [gamma-33P-ATP] by scintillation counting analysis; summary of the method: as §1
T2 sequence (whole entry): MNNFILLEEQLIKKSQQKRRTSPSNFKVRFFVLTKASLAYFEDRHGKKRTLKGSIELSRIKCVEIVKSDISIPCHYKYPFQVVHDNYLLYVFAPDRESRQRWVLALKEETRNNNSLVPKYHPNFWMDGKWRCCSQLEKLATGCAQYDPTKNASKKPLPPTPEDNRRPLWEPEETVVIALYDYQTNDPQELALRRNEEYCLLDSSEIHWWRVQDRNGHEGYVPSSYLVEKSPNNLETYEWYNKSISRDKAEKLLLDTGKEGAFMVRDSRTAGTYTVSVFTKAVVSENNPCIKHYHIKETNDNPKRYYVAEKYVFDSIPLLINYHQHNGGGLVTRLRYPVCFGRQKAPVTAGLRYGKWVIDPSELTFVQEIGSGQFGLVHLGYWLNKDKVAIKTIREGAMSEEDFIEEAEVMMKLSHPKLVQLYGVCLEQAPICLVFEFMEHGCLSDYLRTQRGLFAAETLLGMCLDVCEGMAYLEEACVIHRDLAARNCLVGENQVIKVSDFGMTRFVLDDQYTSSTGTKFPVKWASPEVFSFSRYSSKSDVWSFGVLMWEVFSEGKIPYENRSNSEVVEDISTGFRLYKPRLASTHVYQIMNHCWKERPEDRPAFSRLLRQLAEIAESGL

[4] = biological target: MAP kinase-activated protein kinase 2 (Homo sapiens) (UniProt P49137); experiment: Inhibition of human MAPKAPK2 using KKLNRTLSVA as substrate at 100 uM after 40 mins in presence of [gamma-33P-ATP] by scintillation counting analysis; summary of the method: as §1
[5] = biological target: Dual specificity mitogen-activated protein kinase kinase 1 (Homo sapiens) (UniProt Q02750); experiment: Inhibition of human MEK1 at 100 uM after 40 mins in presence of [gamma-33P-ATP] by scintillation counting analysis; summary of the method: as §1
[6] = biological target: Protein kinase C delta type (Homo sapiens) (UniProt Q05655); experiment: Inhibition of human PKCdelta using ERMRPRKRQGSVRRRV as substrate at 100 uM after 40 mins in presence of [gamma-33P-ATP] by scintillation counting analysis; summary of the method: as §1
[7] = biological target: Protein kinase C theta type (Homo sapiens) (UniProt Q04759); experiment: Inhibition of human PKCtheta using histone H1 as substrate at 100 uM after 40 mins in presence of [gamma-33P-ATP] by scintillation counting analysis; summary of the method: as §1
[8] = biological target: Mitogen-activated protein kinase 14 (Homo sapiens) (UniProt Q16539); experiment: Inhibition of human SAPK2a using myelin basic protein as substrate at 100 uM after 40 mins in presence of [gamma-33P-ATP] by scintillation counting analysis; summary of the method: as §1

Measured: inhibition

Chain of MAP kinase-activated protein kinase 2 (Homo sapiens) (P49137 whole entry, looked up): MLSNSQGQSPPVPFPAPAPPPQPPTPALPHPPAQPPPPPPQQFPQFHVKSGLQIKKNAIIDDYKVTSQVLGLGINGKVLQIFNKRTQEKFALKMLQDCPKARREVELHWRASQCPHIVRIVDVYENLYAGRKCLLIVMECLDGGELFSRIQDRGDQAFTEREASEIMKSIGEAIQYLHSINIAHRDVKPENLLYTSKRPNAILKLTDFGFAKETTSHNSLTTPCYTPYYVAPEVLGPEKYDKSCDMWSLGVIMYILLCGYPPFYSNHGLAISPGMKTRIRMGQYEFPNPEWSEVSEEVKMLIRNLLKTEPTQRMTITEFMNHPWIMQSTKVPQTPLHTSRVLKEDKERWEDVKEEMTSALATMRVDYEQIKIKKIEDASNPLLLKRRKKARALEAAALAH
Chain of Dual specificity mitogen-activated protein kinase kinase 1 (Homo sapiens) (Q02750 whole entry): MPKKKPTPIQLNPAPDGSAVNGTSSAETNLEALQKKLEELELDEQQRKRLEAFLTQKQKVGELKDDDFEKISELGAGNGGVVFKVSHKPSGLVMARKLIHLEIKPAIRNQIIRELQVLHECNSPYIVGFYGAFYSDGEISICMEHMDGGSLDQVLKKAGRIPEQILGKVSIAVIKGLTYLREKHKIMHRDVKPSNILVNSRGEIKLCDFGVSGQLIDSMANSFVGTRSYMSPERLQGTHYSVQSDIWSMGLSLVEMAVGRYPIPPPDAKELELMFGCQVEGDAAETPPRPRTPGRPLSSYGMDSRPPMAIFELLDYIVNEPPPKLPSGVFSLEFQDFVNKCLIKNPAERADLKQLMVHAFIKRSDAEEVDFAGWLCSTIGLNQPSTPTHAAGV
Chain of Protein kinase C delta type (Homo sapiens) (Q05655 whole entry, looked up): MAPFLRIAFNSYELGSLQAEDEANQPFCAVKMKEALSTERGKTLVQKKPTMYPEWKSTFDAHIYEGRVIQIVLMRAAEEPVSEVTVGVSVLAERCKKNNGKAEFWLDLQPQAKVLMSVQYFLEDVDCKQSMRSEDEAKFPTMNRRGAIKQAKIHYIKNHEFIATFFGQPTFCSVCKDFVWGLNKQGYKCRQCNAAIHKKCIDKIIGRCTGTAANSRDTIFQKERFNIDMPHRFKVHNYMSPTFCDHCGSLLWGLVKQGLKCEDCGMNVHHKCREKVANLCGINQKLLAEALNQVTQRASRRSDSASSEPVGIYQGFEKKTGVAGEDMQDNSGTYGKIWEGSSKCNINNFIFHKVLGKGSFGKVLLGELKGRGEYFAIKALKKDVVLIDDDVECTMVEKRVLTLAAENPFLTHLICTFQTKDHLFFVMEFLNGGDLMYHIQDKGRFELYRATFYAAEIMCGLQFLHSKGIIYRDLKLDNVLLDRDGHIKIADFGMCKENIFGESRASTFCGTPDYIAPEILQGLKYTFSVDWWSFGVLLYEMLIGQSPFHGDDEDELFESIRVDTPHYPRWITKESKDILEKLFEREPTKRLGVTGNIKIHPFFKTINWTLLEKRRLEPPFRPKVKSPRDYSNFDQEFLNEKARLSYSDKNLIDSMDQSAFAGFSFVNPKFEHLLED
Chain of Protein kinase C theta type (Homo sapiens) (Q04759 whole entry, looked up): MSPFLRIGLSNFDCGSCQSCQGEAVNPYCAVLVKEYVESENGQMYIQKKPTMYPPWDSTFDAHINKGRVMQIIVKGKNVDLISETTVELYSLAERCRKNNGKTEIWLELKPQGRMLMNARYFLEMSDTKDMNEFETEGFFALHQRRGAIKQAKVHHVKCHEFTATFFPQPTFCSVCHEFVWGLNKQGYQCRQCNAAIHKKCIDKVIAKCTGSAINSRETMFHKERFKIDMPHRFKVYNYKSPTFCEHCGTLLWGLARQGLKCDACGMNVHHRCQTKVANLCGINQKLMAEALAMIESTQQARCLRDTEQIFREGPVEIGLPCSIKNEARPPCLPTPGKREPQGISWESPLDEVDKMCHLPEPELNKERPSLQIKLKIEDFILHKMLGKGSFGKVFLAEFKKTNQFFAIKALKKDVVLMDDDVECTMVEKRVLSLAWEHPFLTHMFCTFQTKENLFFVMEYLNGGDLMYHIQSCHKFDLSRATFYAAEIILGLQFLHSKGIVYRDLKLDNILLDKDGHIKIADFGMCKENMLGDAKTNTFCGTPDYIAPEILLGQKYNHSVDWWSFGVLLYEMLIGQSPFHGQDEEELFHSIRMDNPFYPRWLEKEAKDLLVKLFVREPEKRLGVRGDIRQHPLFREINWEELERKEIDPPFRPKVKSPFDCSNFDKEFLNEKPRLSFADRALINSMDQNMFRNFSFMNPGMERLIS
Chain of Mitogen-activated protein kinase 14 (Homo sapiens) (Q16539 whole entry): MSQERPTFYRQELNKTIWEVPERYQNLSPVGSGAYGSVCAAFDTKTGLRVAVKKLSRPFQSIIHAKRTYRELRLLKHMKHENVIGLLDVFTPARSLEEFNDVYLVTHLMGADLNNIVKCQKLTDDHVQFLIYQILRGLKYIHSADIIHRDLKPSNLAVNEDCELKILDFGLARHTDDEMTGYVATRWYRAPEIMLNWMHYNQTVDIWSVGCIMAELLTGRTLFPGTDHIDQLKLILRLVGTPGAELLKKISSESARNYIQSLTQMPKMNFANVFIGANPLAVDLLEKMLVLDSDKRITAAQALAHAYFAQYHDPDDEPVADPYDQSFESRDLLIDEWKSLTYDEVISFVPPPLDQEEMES
Chain of Insulin-like growth factor 1 receptor (Homo sapiens) (P08069 31-736 limits assumed): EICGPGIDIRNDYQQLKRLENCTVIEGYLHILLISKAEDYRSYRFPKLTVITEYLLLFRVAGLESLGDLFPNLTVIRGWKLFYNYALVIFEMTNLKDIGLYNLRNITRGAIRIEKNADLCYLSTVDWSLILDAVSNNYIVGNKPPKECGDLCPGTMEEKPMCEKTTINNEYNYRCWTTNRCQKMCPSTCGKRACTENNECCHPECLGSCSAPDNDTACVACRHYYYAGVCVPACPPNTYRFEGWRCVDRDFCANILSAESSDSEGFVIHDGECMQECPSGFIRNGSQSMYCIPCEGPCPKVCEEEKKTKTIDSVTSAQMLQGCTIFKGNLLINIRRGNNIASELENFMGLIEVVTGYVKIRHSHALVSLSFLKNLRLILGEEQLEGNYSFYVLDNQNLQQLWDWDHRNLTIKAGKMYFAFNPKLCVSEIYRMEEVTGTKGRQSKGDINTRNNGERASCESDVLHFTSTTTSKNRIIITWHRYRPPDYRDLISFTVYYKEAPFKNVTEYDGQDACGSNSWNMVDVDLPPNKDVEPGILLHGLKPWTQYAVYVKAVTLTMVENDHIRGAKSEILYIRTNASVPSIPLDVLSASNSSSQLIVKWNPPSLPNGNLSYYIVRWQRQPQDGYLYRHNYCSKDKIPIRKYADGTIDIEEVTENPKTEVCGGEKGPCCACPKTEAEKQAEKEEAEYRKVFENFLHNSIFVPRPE
Chain of Insulin-like growth factor 1 receptor (Homo sapiens) (P08069 741-1367 limits assumed): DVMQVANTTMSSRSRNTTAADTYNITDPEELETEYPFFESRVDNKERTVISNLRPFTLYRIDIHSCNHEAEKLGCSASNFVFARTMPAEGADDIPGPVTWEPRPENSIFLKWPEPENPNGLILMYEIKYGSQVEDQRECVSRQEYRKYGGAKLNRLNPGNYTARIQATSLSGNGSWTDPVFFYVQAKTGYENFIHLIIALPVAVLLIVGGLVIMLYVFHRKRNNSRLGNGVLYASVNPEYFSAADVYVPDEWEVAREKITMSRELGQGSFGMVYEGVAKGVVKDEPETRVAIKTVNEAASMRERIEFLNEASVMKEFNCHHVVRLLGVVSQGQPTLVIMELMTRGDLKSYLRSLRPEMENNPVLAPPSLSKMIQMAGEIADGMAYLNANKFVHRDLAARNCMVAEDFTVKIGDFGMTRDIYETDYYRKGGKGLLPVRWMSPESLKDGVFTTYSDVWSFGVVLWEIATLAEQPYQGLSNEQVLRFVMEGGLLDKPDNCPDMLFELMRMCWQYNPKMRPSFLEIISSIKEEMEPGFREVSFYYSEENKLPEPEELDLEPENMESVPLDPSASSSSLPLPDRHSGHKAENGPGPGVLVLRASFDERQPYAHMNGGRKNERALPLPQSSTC

CCOc1c(S(=O)(=O)NC2CC(C)(C)NC(C)(C)C2)ccc(Cl)c1Cl
inactive: all assays above
